ChEMBL document CHEMBL2034835, “A solvent free, four-component synthesis and 1,3-dipolar cycloaddition of 4(H)-pyrans with nitrile oxides: synthesis and discovery of antimycobacterial activity of enantiomerically pure 1,2,4-oxadiazoles” (2012)
In brackets after ≈: the same amount, converted by molar mass.

test system: Mycobacterium tuberculosis; assay: Ratio of ethambutol MIC to compound MIC for Mycobacterium tuberculosis H37Rv; type: functional; conditions: not given

`C[C@H](c1ccccc1)N1CC2=C(OC(N)=C(c3nc(-c4ccc(Cl)cc4)no3)C2c2ccc(Cl)cc2Cl)/C(=C/c2ccc(Cl)cc2Cl)C1` (stereo in doubt; 10h) showed a Ratio of 109.

test system: Mycobacterium tuberculosis; assay: Ratio of rifampicin MIC to compound MIC for Mycobacterium tuberculosis H37Rv; type: functional; conditions: not given

Compound `C[C@H](c1ccccc1)N1CC2=C(OC(N)=C(c3nc(-c4ccc(Cl)cc4)no3)C2c2ccc(Cl)cc2Cl)/C(=C/c2ccc(Cl)cc2Cl)C1` (stereo in doubt; 10h) has a Ratio of 1.7.

test system: Mycobacterium tuberculosis; assay: Antitubercular activity against Mycobacterium tuberculosis H37Rv after 28 days by agar dilution method; type: functional; conditions: not given
Summary of the method: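 Agar dilution, following NCCLS guidance, on Middlebrook 7H11 with OADC supplement containing ten-fold serial dilutions of drug. H37Rv inoculum was taken from fresh 7H11/OADC slants, adjusted to 1 mg/mL wet weight in 0.05% Tween 80 saline and diluted 10^-2 to about 10^7 cfu/mL. 5 µL was spotted per tube and incubated at 37 °C for 28 days. MIC is the lowest concentration giving complete growth inhibition.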

Point of comparison: `C[C@H](c1ccccc1)N1CC2=C(OC(N)=C(c3nc(-c4ccc(Cl)cc4)no3)C2c2ccc(Cl)cc2Cl)/C(=C/c2ccc(Cl)cc2Cl)C1` (stereo in doubt; 10h), MIC 0.07 µM (≈ 0.0516 µg/mL). Against it:
- C[C@H](c1ccccc1)N1CC2=C(OC(N)=C(c3nc(-c4ccccc4)no3)C2c2ccc(Cl)cc2Cl)/C(=C/c2ccc(Cl)cc2Cl)C1 (stereo in doubt; 10g) — 8.1-fold higher, 0.57 µM (≈ 0.4 µg/mL)
- C[C@H](c1ccccc1)N1CC2=C(OC(N)=C(c3nc(-c4ccccc4)no3)C2c2ccccc2)/C(=C/c2ccccc2)C1 (stereo in doubt; 10a) — 39-fold higher, 2.76 µM (≈ 1.56 µg/mL)
- C[C@H](c1ccccc1)N1CC2=C(OC(N)=C(c3nc(-c4ccc(Cl)cc4)no3)C2c2ccccc2Cl)/C(=C/c2ccccc2Cl)C1 (stereo in doubt; 9f) — 8.6-fold higher, 0.6 µM (≈ 0.401 µg/mL)
- C[C@H](c1ccccc1)N1CC2=C(OC(N)=C(c3nc(-c4ccccc4)no3)C2c2ccccc2Cl)/C(=C/c2ccccc2Cl)C1 (stereo in doubt; 10e) — 9-fold higher, 0.63 µM (≈ 0.399 µg/mL)
- C[C@H](c1ccccc1)N1CC2=C(OC(N)=C(c3nc(-c4ccccc4)no3)C2c2cccc3ccccc23)/C(=C/c2cccc3ccccc23)C1 (stereo in doubt; 9i) — 270-fold higher, 18.8 µM (≈ 12.5 µg/mL)
- C[C@H](c1ccccc1)N1CC2=C(OC(N)=C(c3nc(-c4ccc(Cl)cc4)no3)C2c2ccccc2Cl)/C(=C/c2ccccc2Cl)C1 (stereo in doubt; 10f) — 2.1-fold higher, 0.15 µM (≈ 0.1 µg/mL)
- C[C@H](c1ccccc1)N1CC2=C(OC(N)=C(c3nc(-c4ccccc4)no3)C2c2cccc3ccccc23)/C(=C/c2cccc3ccccc23)C1 (stereo in doubt; 10i) — 67-fold higher, 4.71 µM (≈ 3.13 µg/mL)
- C[C@H](c1ccccc1)N1CC2=C(OC(N)=C(c3nc(-c4ccccc4)no3)C2c2ccccc2)/C(=C/c2ccccc2)C1 (stereo in doubt; 9a) — 160-fold higher, 11.07 µM (≈ 6.25 µg/mL)
- C[C@H](c1ccccc1)N1CC2=C(OC(N)=C(c3nc(-c4ccc(Cl)cc4)no3)C2c2ccc(Cl)cc2Cl)/C(=C/c2ccc(Cl)cc2Cl)C1 (stereo in doubt; 9h) — 3.9-fold higher, 0.27 µM (≈ 0.199 µg/mL)
- C[C@H](c1ccccc1)N1CC2=C(OC(N)=C(c3nc(-c4ccc(Cl)cc4)no3)C2c2cccc3ccccc23)/C(=C/c2cccc3ccccc23)C1 (stereo in doubt; 10j) — 64-fold higher, 4.48 µM (≈ 3.13 µg/mL)
- Cc1ccc(/C=C2\CN([C@H](C)c3ccccc3)CC3=C2OC(N)=C(c2nc(-c4ccccc4)no2)C3c2ccc(C)cc2)cc1 (stereo in doubt; 10c) — 75-fold higher, 5.28 µM (≈ 3.13 µg/mL)
- C[C@H](c1ccccc1)N1CC2=C(OC(N)=C(c3nc(-c4ccc(Cl)cc4)no3)C2c2ccccc2)/C(=C/c2ccccc2)C1 (stereo in doubt; 9b) — 75-fold higher, 5.22 µM (≈ 3.13 µg/mL)
- Cc1ccc(/C=C2\CN([C@H](C)c3ccccc3)CC3=C2OC(N)=C(c2nc(-c4ccc(Cl)cc4)no2)C3c2ccc(C)cc2)cc1 (stereo in doubt; 9d) — 36-fold higher, 2.49 µM (≈ 1.56 µg/mL)
- C[C@H](c1ccccc1)N1CC2=C(OC(N)=C(c3nc(-c4ccc(Cl)cc4)no3)C2c2ccccc2)/C(=C/c2ccccc2)C1 (stereo in doubt; 10b) — 37-fold higher, 2.6 µM (≈ 1.56 µg/mL)
- Cc1ccc(/C=C2\CN([C@H](C)c3ccccc3)CC3=C2OC(N)=C(c2nc(-c4ccc(Cl)cc4)no2)C3c2ccc(C)cc2)cc1 (stereo in doubt; 10d) — 9.1-fold higher, 0.64 µM (≈ 0.401 µg/mL)

same assay, conditions: Mycobacterium tuberculosis, H37Rv, 672 h; read-out: MIC

Point of comparison: `C[C@H](c1ccccc1)N1CC2=C(OC(N)=C(c3nc(-c4ccc(Cl)cc4)no3)C2c2cccc3ccccc23)/C(=C/c2cccc3ccccc23)C1` (stereo in doubt; 9j), MIC 8.94 µM (≈ 6.25 µg/mL). Against it:
- Cc1ccc(/C=C2\CN([C@H](C)c3ccccc3)CC3=C2OC(N)=C(c2nc(-c4ccccc4)no2)C3c2ccc(C)cc2)cc1 (stereo in doubt; 9c) — within 1.5-fold, 10.5 µM (≈ 6.25 µg/mL)
- CC[C@@H](CO)NCCN[C@@H](CC)CO [ETHAMBUTOL] — within 1.5-fold, 7.64 µM (≈ 1.56 µg/mL)
- C[C@H](c1ccccc1)N1CC2=C(OC(N)=C(c3nc(-c4ccccc4)no3)C2c2ccccc2Cl)/C(=C/c2ccccc2Cl)C1 (stereo in doubt; 9e) — 7.3-fold lower, 1.23 µM (≈ 0.779 µg/mL)
- CO[C@H]1/C=C/O[C@@]2(C)Oc3c(C)c(O)c4c(O)c(c(/C=N/N5CCN(C)CC5)c(O)c4c3C2=O)NC(=O)/C(C)=C\C=C\[C@H](C)[C@H](O)[C@@H](C)[C@@H](O)[C@@H](C)[C@H](OC(C)=O)[C@@H]1C [RIFAMPIN] — 74-fold lower, 0.12 µM (≈ 0.0988 µg/mL)
- NNC(=O)c1ccncc1 [ISONIAZID] — 25-fold lower, 0.36 µM (≈ 0.0494 µg/mL)
- C[C@H](c1ccccc1)N1CC2=C(OC(N)=C(c3nc(-c4ccccc4)no3)C2c2ccc(Cl)cc2Cl)/C(=C/c2ccc(Cl)cc2Cl)C1 (stereo in doubt; 9g) — 8.1-fold lower, 1.11 µM (≈ 0.78 µg/mL)

test system: Mycobacterium tuberculosis; assay: Ratio of ciprofloxacin MIC to compound MIC for Mycobacterium tuberculosis H37Rv; type: functional; conditions: not given

Compound `C[C@H](c1ccccc1)N1CC2=C(OC(N)=C(c3nc(-c4ccc(Cl)cc4)no3)C2c2ccc(Cl)cc2Cl)/C(=C/c2ccc(Cl)cc2Cl)C1` (stereo in doubt; 10h) has a Ratio of 67.3.

test system: Mycobacterium tuberculosis; assay: Ratio of isoniazid MIC to compound MIC for Mycobacterium tuberculosis H37Rv; type: functional; conditions: not given

`C[C@H](c1ccccc1)N1CC2=C(OC(N)=C(c3nc(-c4ccc(Cl)cc4)no3)C2c2ccc(Cl)cc2Cl)/C(=C/c2ccc(Cl)cc2Cl)C1` (stereo in doubt; 10h) was tested, and the Ratio was 5.1.
